SMILES strings stand for the structures.

This note sets out measurements from ChEMBL document CHEMBL1138914, “Design, synthesis, and structure-activity relationships of novel 2-substituted pyrazinoylguanidine epithelial sodium channel blockers: drugs for cystic fibrosis and chronic bronchitis” (J Med Chem, 2006).

This assay deals with Epithelial cell. Put plainly: Recovery of short-circuit current in dog primary bronchial epithelial cells. The format is functional, Canis lupus familiaris. The essentials: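 Canine primary bronchial epithelial monolayers in modified Ussing chambers, KRB pH 7.4, 37 °C, voltage clamped to 0 mV. After a full apical concentration-effect series, the mucosal bath was replaced with KRB three consecutive times. Short-circuit current was read 3 min after the third wash and expressed as percent of starting (basal) current.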
As to `N/C(=N\C(=O)c1nc(Cl)c(N)nc1N)NCCCCc1ccc(N)cc1`, the Activity is listed as 36%.

For `N/C(=N\C(=O)c1nc(Cl)c(N)nc1N)NCCCCc1ccc(OCCO)cc1`, the Activity was found to be 29%.

Regarding `N/C(=N\C(=O)c1nc(Cl)c(N)nc1N)NCCCc1ccccc1`, the Activity is 23%.

`COC(=O)c1ccc(CCCC/N=C(\N)NC(=O)c2nc(Cl)c(N)nc2N)cc1` gave an Activity of 13%.

Take `N/C(=N\C(=O)c1nc(Cl)c(N)nc1N)NCCCCc1ccccc1`: the Activity is 16%.

Turning to `N/C(=N\C(=O)c1nc(Cl)c(N)nc1N)NCCCCc1cccc(OCCO)c1`, the Activity was 30%.

In turn, `N/C(=N\C(=O)c1nc(Cl)c(N)nc1N)NCCCCc1cccc(O)c1` had an Activity of 14%.

With `N/C(=N\C(=O)c1nc(Cl)c(N)nc1N)NCCCCc1ccc(CO)cc1`, the Activity is 20%.

With `N/C(=N\C(=O)c1nc(Cl)c(N)nc1N)NCCc1ccc(O)cc1`, the Activity is 65%.

Turning to `N/C(=N\C(=O)c1nc(Cl)c(N)nc1N)NCCCCCc1ccc(O)cc1`, the Activity is 29%.

Consider `N/C(=N\C(=O)c1nc(Cl)c(N)nc1N)NCCCCc1ccccc1OCCO`, for which the Activity was 21%.

In turn, `N/C(=N\C(=O)c1nc(Cl)c(N)nc1N)NCCc1ccccc1` registered an Activity of 21%.

`N/C(=N\C(=O)c1nc(Cl)c(N)nc1N)NCCCCCCc1ccccc1` had an Activity of 12%.

As to `COc1ccc(COCC/N=C(\N)NC(=O)c2nc(Cl)c(N)nc2N)cc1`, the Activity worked out at 72%.

`N/C(=N\C(=O)c1nc(Cl)c(N)nc1N)NCCCCc1ccccc1O` yielded an Activity of 11%.

Compound `N=C(N)NC(=O)c1nc(Cl)c(N)nc1N` [AMILORIDE] showed an Activity of 96%.

`CCCCCCCC/N=C(\N)NC(=O)c1nc(Cl)c(N)nc1N` displayed an Activity of 7%.

`N/C(=N\C(=O)c1nc(Cl)c(N)nc1N)NCCCCc1ccc(OC[C@H](O)CO)cc1` registered an Activity of 25%.

As for `N/C(=N\C(=O)c1nc(Cl)c(N)nc1N)NCCCOc1ccc(O)cc1`, the Activity was 73%.

For `N/C(=N\C(=O)c1nc(Cl)c(N)nc1N)NCCCCc1ccc(O)c(O)c1`, the Activity came to 45%.

`COc1ccc(CCCC/N=C(\N)NC(=O)c2nc(Cl)c(N)nc2N)cc1`: the Activity was 19%.

Consider `N/C(=N\C(=O)c1nc(Cl)c(N)nc1N)NCCCCc1ccc(OCCC(=O)O)cc1`, for which the Activity was determined as 65%.

Regarding `COc1ccc(CCC/N=C(\N)NC(=O)c2nc(Cl)c(N)nc2N)cc1`, the Activity is on record as 57%.

In turn, `N/C(=N\C(=O)c1nc(Cl)c(N)nc1N)NCCCCCCCCc1ccccc1` displayed an Activity of 12%.

The compound `N/C(=N\C(=O)c1nc(Cl)c(N)nc1N)NCCCCc1ccc(OCC(O)CO)cc1` (configuration not stated) [552-02 FREE BASE] returned an Activity of 20%.

The compound `N/C(=N\C(=O)c1nc(Cl)c(N)nc1N)NCCCCc1ccc(OC2O[C@H](C(=O)O)[C@@H](O)[C@H](O)[C@H]2O)cc1` (some centres not stated) gave an Activity of 86%.

`N=C(NC(=O)c1nc(Cl)c(N)nc1N)Nc1ccccc1` returned an Activity of 15%.

Compound `N/C(=N\C(=O)c1nc(Cl)c(N)nc1N)NCCCCc1ccc(OCC(=O)O)cc1` returned an Activity of 79%.

Compound `N/C(=N\C(=O)c1nc(Cl)c(N)nc1N)NCCCCc1ccc(C(=O)O)cc1` showed an Activity of 65%.

Compound `N/C(=N\C(=O)c1nc(Cl)c(N)nc1N)NCCCCc1ccc(OCCCO)cc1` registered an Activity of 17%.

As to `N/C(=N\C(=O)c1nc(Cl)c(N)nc1N)NCCCCc1ccc(O)cc1`, the Activity was 24%.

As for `N/C(=N\C(=O)c1nc(Cl)c(N)nc1N)NCCCc1ccc(O)cc1`, the Activity stood at 65%.

With `COc1ccc(OCCC/N=C(\N)NC(=O)c2nc(Cl)c(N)nc2N)cc1`, the Activity came to 25%.

Turning to `CCCCCC/N=C(\N)NC(=O)c1nc(Cl)c(N)nc1N`, the Activity is given as 24%.

`N/C(=N\C(=O)c1nc(Cl)c(N)nc1N)NCc1ccccc1` [BENZAMIL] registered an Activity of 47%.

The compound `N/C(=N\C(=O)c1nc(Cl)c(N)nc1N)NCCCCc1ccc(OS(=O)(=O)O)cc1` returned an Activity of 53%.

Regarding `N/C(=N\C(=O)c1nc(Cl)c(N)nc1N)NCCCCc1ccccc1OCC(O)CO` (configuration not stated), the Activity is given as 63%.

In the case of `N/C(=N\C(=O)c1nc(Cl)c(N)nc1N)NCCCCCc1ccccc1`, the Activity is recorded as 6%.

Compound `N/C(=N\C(=O)c1nc(Cl)c(N)nc1N)NCCCCc1cccc(OCC(O)CO)c1` (configuration not stated) showed an Activity of 37%.

Regarding `N/C(=N\C(=O)c1nc(Cl)c(N)nc1N)NCCO`, the Activity is recorded as 77%.

With `N/C(=N\C(=O)c1nc(Cl)c(N)nc1N)NCCCCc1ccc(OC[C@@H](O)CO)cc1`, the Activity is 18%.

Regarding `COc1ccc(CCCCC/N=C(\N)NC(=O)c2nc(Cl)c(N)nc2N)cc1`, the Activity was found to be 5.5%.
